Results taken from ChEMBL document CHEMBL1123566, “Synthesis and cardiac electrophysiological activity of 2- and 3-[(substituted phenyl)alkyl]quinuclidines. Structure-activity relationships” (1987).
“And” between values parts separate entries of the source, which are not always exact repeats. Identical values can stand only once.

Tests used:
[1] = organism: Canis familiaris; assay: In vitro electrophysiological evaluation in canine cardiac Purkinje fibres reported as % change for action potential duration at 0.1-100 uM concentration range; type: functional, Canis lupus familiaris, Purkinje fiber
Outline: (§1)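 Canine cardiac Purkinje fibres, intracellular microelectrode recording, paced at a basic cycle length of 1 s. APD95 and Vmax read simultaneously. Compound: 10 mM stock in deionized water, diluted into Tyrode's solution, tested over the stated concentration range. Each fibre used once as its own control. Result is % change from control, given at 10 µM or as the maximum with its concentration. M = <10% decrease or an increase in Vmax.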

[2] = organism: Canis familiaris; assay: In vitro electrophysiological evaluation in canine cardiac Purkinje fibres reported as percent change Vmax concentration range of 1-100 uM; type: functional; conditions: Canis lupus familiaris; Purkinje fiber
Outline: (§2)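 Canine cardiac Purkinje fibers, intracellular recording, paced at a basic cycle length of 1 s. APD95 and Vmax are recorded together across cumulative concentrations. Compound is a 10 mM aqueous stock diluted into Tyrode's solution. Each fiber is used once as its own control. Readouts are percent change from control at 10 μM, and the maximum change with the concentration where it occurred.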

[3] = test system: Canis familiaris; assay: Left ventricular refractory period was determined by intraduodenal administration of two dosages (high/low) of 10 g/kg of compound in anesthetized dogs. Value was reported for experiment 3; type: functional, Canis lupus familiaris, Cardiac ventricle; conditions: in the assay text read “10 mg/kg” for “10 g/kg”
Outline: (§3)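 Anesthetized dogs, usually given two intraduodenal doses, with the second dose cumulative (low/high). Left ventricular FRP and CT were determined at 15, 30 and 45 min after dosing. HR and BP were measured during nonpacing intervals. Values are % change from control at low/high dose, for individual animals. The vehicle-stability set used 5% dextrose in water/tragacanth (n = 8).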

[4] = organism: Canis familiaris; assay: In vitro electrophysiological evaluation in canine cardiac Purkinje fibres reported as % change for action potential duration at 0.1-10 uM concentration range; type: functional, Canis lupus familiaris, Purkinje fiber; outline: as §1
[5] = organism: Canis familiaris; assay: In vitro electrophysiological activity in canine cardiac Purkinje fibres given as maximum % change for action potential duration at 0.01-100 uM concentration; type: functional, Canis lupus familiaris, Purkinje fiber; outline: as §2
[6] = organism: Canis familiaris; assay: In vitro electrophysiological evaluation in canine cardiac Purkinje fibres reported as maximum percent change Vmax concentration range of 0.01-100 uM; […]; type: functional; conditions: Canis lupus familiaris; Purkinje fiber; outline: as §2
[7] = organism: Canis familiaris; assay: In vitro electrophysiological activity in canine cardiac Purkinje fibres given as maximum % change for action potential duration at 0.1-10 uM concentration; type: functional, Canis lupus familiaris, Purkinje fiber
Outline: (§4)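 Canine cardiac Purkinje fibres, intracellular recording at 1 s basic cycle length, over cumulative concentration ranges. Compound 10 mM stock in deionized water diluted into Tyrode's. Each fibre used once as its own control. Value is the maximum % change from control in APD at 95% repolarization, with the concentration where it occurred; both values given if a biphasic response (>20% reversal) occurred.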

[8] = test system: Canis familiaris; assay: Conduction time was determined by intraduodenal administration of two dosages of 1 mg/kg (low dose) of compound in anesthetized dogs. Value was reported for experiment 3; type: functional, Canis lupus familiaris
Outline: (§5)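 Anesthetized dogs given the compound intraduodenally, generally as two doses with the second a cumulative total (low/high). FRP and CT measured at 15, 30 and 45 min after dosing. HR and BP taken during nonpacing intervals. Values are percent change from control per animal. Activity criterion is FRP or CT prolonged ≥12%. Vehicle: 5% dextrose in water/tragacanth.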

[9] = test system: Canis familiaris; assay: Conduction time was determined by intraduodenal administration of two dosages of 10 mg/kg (high dose) of compound in anesthetized dogs. Value was reported for experiment 3; type: functional, Canis lupus familiaris; outline: as §5
[10] = test system: Canis familiaris; assay: Mean arterial blood pressure was determined by intraduodenal administration of two dosages of 3 mg/kg of (low dose) compound in anesthetized dogs. Value was reported for experiment 1; type: functional, Canis lupus familiaris
Outline: (§6)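 Anesthetized dogs received two intraduodenal doses, the second cumulative (low dose/high dose). Left ventricular FRP and CT were measured 15, 30 and 45 min after dosing. Heart rate and mean blood pressure were taken during nonpacing intervals. Values are percent change from control. The vehicle was 5% dextrose in water/tragacanth. Activity was defined as ≥12% prolongation of FRP or CT.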

[11] = organism: Canis familiaris; assay: In vitro electrophysiological evaluation in canine cardiac Purkinje fibres reported as % change for action potential duration at 1-100 uM concentration range; type: functional, Canis lupus familiaris, Purkinje fiber; outline: as §2
[12] = organism: Canis familiaris; assay: In vitro electrophysiological activity in canine cardiac Purkinje fibres given as maximum % change for action potential duration at 0.1-100 uM concentration; type: functional, Canis lupus familiaris, Purkinje fiber; outline: as §4
[13] = test system: Canis familiaris; assay: Heart rate was determined by intraduodenal administration of two dosages of 1 mg/kg of (low dose) compound in anesthetized dogs. Value was reported for experiment 3; type: functional, Canis lupus familiaris; outline: as §5
[14] = test system: Canis familiaris; assay: Mean arterial blood pressure was determined by intraduodenal administration of two dosages of 10 mg/kg of (high dose) compound in anesthetized dogs. Value was reported for experiment 3; type: functional, Canis lupus familiaris; outline: as §3
[15] = test system: Canis familiaris; assay: Mean arterial blood pressure was determined by intraduodenal administration of two dosages of 1 mg/kg of (low dose) compound in anesthetized dogs. Value was reported for experiment 3; type: functional, Canis lupus familiaris; outline: as §3
[16] = organism: Canis familiaris; assay: In vitro electrophysiological evaluation in canine cardiac ventricular muscle reported as % change for conduction time(CT) at 0.1-10 uM concentration range; Minimal (<IO%increase or a decrease in CT); type: functional, Canis lupus familiaris, Muscle tissue
Outline: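 Canine right ventricular/papillary muscle strips in oxygenated Tyrode's, extracellular extra-stimulus conduction-interval method. FRP and CT are read from conduction-interval curves before and during rising concentrations. Compound is a 10 mM aqueous stock diluted into Tyrode's. Each strip is used once as its own control. Readouts are percent change from control at 10 μM, plus the maximum change with its concentration.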

[17] = test system: Canis familiaris; assay: Mean arterial blood pressure was determined by intraduodenal administration of two dosages of 10 mg/kg of (high dose) compound in anesthetized dogs. Value was reported for experiment 1; type: functional, Canis lupus familiaris; outline: as §6
[18] = organism: Canis familiaris; assay: In vitro electrophysiological evaluation in canine cardiac ventricular muscle reported as maximum % change for conduction time(CT) at 0.1-100 uM concentration range; type: functional, Canis lupus familiaris, Muscle tissue
Outline: (§7)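 Canine right ventricle and papillary muscle strips in oxygenated Tyrode's solution, fitted with stimulating and recording electrodes. The extra-stimulus conduction-interval method was adapted for in vitro use. FRP and CT were read from a conduction-interval curve before and after various compound concentrations, and expressed as percent change from control. Compounds were taken from 10 mM deionized-water stock into Tyrode's. Each strip was used once as its own control.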

[19] = test system: Canis familiaris; assay: Heart rate was determined by intraduodenal administration of two dosages of 10 mg/kg of (high dose) compound in anesthetized dogs. Value was reported for experiment 1; type: functional, Canis lupus familiaris
Outline: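 Anesthetized dogs; compound given intraduodenally, generally as two doses, the second a cumulative (high) dose. LV functional refractory period and conduction time measured 15, 30 and 45 min after dosing; heart rate and blood pressure measured during nonpacing intervals. Values are % change from control, given per individual animal. Active if FRP or CT prolonged by ≥12%.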

[20] = organism: Canis familiaris; assay: In vitro electrophysiological evaluation in canine cardiac Purkinje fibres reported as maximum percent change Vmax concentration range of 0.1-10 uM; type: functional; conditions: Canis lupus familiaris; Purkinje fiber; outline: as §2
[21] = test system: Canis familiaris; assay: Heart rate was determined by intraduodenal administration of two dosages of 3 mg/kg of (high dose) compound in anesthetized dogs. Value was reported for experiment 2; type: functional, Canis lupus familiaris; outline: as §5
[22] = organism: Canis familiaris; assay: In vitro electrophysiological evaluation in canine cardiac ventricular muscle reported as maximum % change for functional refractory period (FRP) at 0.1-100 uM concentration range; parameters: species or system Canis lupus familiaris, Muscle tissue
[23] = organism: Canis familiaris; assay: In vitro electrophysiological evaluation in canine cardiac ventricular muscle reported as % change for the functional refractory period (FRP) concentration range of 0.1-100 uM; parameters: species or system Canis lupus familiaris, Muscle tissue; outline: as §7
[24] = organism: Canis familiaris; assay: In vitro electrophysiological evaluation in canine cardiac Purkinje fibres reported as percent change Vmax concentration range of 0.1-10 uM; type: functional; conditions: Canis lupus familiaris; Purkinje fiber; outline: as §2

Q: Which APD95 [1] does the source give for CCCCCCC[N+](CC)(CC)CCCCc1ccc(Cl)cc1.O=P([O-])(O)O [CLOFILIUM PHOSPHATE] here?
A: Its APD95 is 48% and 46%.

Q: And the Vmax [2]?
A: The Vmax was -50% and -49%.

Q: And the L [3]?
A: Its L is 23%.

Q: And the APD95 [4]?
A: The APD95 was 52%.

Q: What about the APD95 [5] of the same compound?
A: Its APD95 is 27% and 55%.

Q: And the Vmax [6]?
A: Its Vmax is less than 10%.

Q: What about the APD95 [7] of the same compound?
A: Its APD95 is 52%.

Q: What about the CT [8] of the same compound?
A: The CT was 0%.

Q: And the CT [9]?
A: Its CT is -11%.

Q: And the Mean blood pressure [10]?
A: Its Mean blood pressure is -7%.

Q: What about the APD95 [11] of the same compound?
A: Its APD95 is 49% and 18%.

Q: And the APD95 [12]?
A: Its APD95 is 52% and 46%.

Q: And the HR [13]?
A: Its HR is -2%.

Q: And the Mean blood pressure [14]?
A: The Mean blood pressure was 4%.

Q: And the Mean blood pressure [15]?
A: Its Mean blood pressure is -3%.

Q: What about the CT [16] of the same compound?
A: The CT was less than 10%.

Q: What about the Mean blood pressure [17] of the same compound?
A: The Mean blood pressure was -11%.

Q: What about the CT [18] of the same compound?
A: The CT was 19%.

Q: What about the HR [19] of the same compound?
A: The HR was -24%.

Q: And the Vmax [20]?
A: The Vmax was -11%.

Q: What about the HR [21] of the same compound?
A: Its HR is -6%.

Q: What about the FRP [22] of the same compound?
A: Its FRP is -3% and 14% and 7%.

Q: What about the FRP [23] of the same compound?
A: Its FRP is 11% and 5%.

Q: And the Vmax [24]?
A: Its Vmax is -11%.
